Assay results taken from ChEMBL document CHEMBL4342523, “Discovery and Development of S6821 and S7958 as Potent TAS2R8 Antagonists” (J Med Chem, 2020).
≈ marks a conversion by molar mass, not a printed value.

How the values were obtained:
[1] = target: Taste receptor type 2 member 41 (Homo sapiens) (UniProt P59536); assay: Antagonist activity at recombinant human TAS2R41 transiently expressed in HEK293T co-expressing Galpha16gust44 assessed as inhibition of picric acid-induced intracellular calcium level by measuring remaining activity at 25 uM by fluo-4AM dye based FLIPR assay relative to control; format: functional, cell-based
Chain of Taste receptor type 2 member 41 (Homo sapiens) (P59536 whole entry): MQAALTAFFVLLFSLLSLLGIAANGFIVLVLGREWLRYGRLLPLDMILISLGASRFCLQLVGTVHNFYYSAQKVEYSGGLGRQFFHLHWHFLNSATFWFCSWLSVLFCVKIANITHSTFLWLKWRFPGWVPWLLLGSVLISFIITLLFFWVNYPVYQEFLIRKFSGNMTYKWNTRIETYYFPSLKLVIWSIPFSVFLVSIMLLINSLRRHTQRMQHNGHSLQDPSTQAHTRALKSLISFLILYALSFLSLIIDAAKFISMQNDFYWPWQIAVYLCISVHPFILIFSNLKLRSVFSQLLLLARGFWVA

[2] = target: Taste receptor type 2 member 50 (Homo sapiens) (UniProt P59544); assay: Antagonist activity at recombinant human TAS2R50 transiently expressed in HEK293T co-expressing Galpha16gust44 assessed as inhibition of andrographolide-induced intracellular calcium level by measuring remaining activity at 25 uM by fluo-4AM dye based FLIPR assay relative to control; format: functional, cell-based
Chain of Taste receptor type 2 member 50 (Homo sapiens) (P59544 whole entry): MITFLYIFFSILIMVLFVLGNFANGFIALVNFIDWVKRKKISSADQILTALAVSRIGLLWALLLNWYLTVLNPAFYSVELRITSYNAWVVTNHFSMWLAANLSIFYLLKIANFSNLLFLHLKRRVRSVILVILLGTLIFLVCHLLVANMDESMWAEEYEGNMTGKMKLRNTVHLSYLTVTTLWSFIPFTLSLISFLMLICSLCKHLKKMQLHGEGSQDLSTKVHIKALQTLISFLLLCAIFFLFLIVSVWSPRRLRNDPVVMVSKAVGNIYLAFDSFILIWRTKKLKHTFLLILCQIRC

[3] = target: Taste receptor type 2 member 3 (Homo sapiens) (UniProt Q9NYW6); assay: Antagonist activity at recombinant human TAS2R3 transiently expressed in HEK293T co-expressing Galpha16gust44 assessed as inhibition of chloroquine-induced intracellular calcium level by measuring remaining activity at 25 uM by fluo-4AM dye based FLIPR assay relative to control; format: functional, cell-based
Chain of Taste receptor type 2 member 3 (Homo sapiens) (Q9NYW6 whole entry): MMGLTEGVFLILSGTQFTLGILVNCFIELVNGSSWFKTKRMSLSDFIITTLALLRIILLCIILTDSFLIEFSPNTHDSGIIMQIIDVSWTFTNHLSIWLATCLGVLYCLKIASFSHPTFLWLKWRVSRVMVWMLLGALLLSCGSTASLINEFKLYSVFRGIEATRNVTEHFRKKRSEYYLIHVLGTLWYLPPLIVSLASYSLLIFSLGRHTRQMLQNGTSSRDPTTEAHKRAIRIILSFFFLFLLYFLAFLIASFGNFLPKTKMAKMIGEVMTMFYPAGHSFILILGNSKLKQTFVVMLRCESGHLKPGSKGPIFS

[4] = target: Taste receptor type 2 member 31 (Homo sapiens) (UniProt P59538); assay: Antagonist activity at recombinant human TAS2R31 transiently expressed in HEK293T co-expressing Galpha16gust44 assessed as inhibition of aristolochic acid-induced intracellular calcium level by measuring remaining activity at 25 uM by fluo-4AM dye based FLIPR assay relative to control; format: functional, cell-based
Chain of Taste receptor type 2 member 31 (Homo sapiens) (P59538 whole entry): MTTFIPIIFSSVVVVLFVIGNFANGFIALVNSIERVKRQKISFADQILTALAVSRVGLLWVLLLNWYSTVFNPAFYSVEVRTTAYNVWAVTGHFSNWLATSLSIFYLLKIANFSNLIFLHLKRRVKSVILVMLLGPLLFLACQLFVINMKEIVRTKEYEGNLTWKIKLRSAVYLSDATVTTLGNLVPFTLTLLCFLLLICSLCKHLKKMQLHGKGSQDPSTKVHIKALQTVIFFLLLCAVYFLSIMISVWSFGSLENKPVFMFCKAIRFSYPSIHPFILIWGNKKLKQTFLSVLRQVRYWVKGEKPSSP

[5] = target: T1, Taste receptor type 2 member 8 (Homo sapiens) (UniProt Q9NYW2); assay: Antagonist activity at recombinant human TAS2R8 transiently expressed in HEK293T co-expressing Galpha16gust44 assessed as inhibition of andrographolide-induced intracellular calcium level by measuring remaining activity at 25 uM by fluo-4AM dye based FLIPR assay relative to control; format: functional, cell-based
T1 sequence (whole entry): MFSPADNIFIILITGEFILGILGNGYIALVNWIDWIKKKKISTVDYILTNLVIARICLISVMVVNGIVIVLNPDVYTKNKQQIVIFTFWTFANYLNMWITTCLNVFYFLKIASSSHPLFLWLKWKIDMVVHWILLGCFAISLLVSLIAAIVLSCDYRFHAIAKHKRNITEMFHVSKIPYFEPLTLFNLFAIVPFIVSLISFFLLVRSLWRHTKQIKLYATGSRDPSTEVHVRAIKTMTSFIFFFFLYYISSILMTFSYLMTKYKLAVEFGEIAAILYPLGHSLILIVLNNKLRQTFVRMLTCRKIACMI

[6] = target: Taste receptor type 2 member 30 (Homo sapiens) (UniProt P59541); assay: Antagonist activity at recombinant human TAS2R30 transiently expressed in HEK293T co-expressing Galpha16gust44 assessed as inhibition of denatonium-induced intracellular calcium level by measuring remaining activity at 25 uM by fluo-4AM dye based FLIPR assay relative to control; format: functional, cell-based
Chain of Taste receptor type 2 member 30 (Homo sapiens) (P59541 whole entry): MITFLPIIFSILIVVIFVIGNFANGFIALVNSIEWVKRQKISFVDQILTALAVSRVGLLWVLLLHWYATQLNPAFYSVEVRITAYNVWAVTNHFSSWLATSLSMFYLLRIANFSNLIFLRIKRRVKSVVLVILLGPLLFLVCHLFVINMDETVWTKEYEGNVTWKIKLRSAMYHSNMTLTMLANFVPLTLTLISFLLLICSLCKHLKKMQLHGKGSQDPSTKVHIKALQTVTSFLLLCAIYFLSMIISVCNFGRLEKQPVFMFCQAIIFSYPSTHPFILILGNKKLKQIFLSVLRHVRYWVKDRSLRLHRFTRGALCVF

[7] = target: T2, Taste receptor type 2 member 8 (Homo sapiens, UniProt Q9NYW2); assay: Antagonist activity at recombinant human TAS2R8 stably expressed in cells co-expressing Galpha16gust44 assessed as inhibition of andrographolide-induced intracellular calcium level measured for 100 secs by fluo-4 dye based FLIPR assay; format: functional, cell-based
T2 sequence (Q9NYW2 whole entry): T1 sequence (whole entry)
Outline: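 Recombinant cells stably expressing G16t44 chimera and TAS2R8 (clones isolated by limiting dilution), plated 24 h before assay; loaded with fluo-4 in PBS 60 min, washed, rested 15 min in dark at RT. Andrographolide agonist at its EC80, premixed with antagonist and added together; final DMSO 0.5%. Baseline read 10 s, then fluorescence followed 100 s on FLIPR.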

[8] = target: Taste receptor type 2 member 43 (Homo sapiens) (UniProt P59537); assay: Antagonist activity at recombinant human TAS2R43 transiently expressed in HEK293T co-expressing Galpha16gust44 assessed as inhibition of aristolochic acid-induced intracellular calcium level by measuring remaining activity at 25 uM by fluo-4AM dye based FLIPR assay relative to control; format: functional, cell-based
Chain of Taste receptor type 2 member 43 (Homo sapiens) (P59537 whole entry): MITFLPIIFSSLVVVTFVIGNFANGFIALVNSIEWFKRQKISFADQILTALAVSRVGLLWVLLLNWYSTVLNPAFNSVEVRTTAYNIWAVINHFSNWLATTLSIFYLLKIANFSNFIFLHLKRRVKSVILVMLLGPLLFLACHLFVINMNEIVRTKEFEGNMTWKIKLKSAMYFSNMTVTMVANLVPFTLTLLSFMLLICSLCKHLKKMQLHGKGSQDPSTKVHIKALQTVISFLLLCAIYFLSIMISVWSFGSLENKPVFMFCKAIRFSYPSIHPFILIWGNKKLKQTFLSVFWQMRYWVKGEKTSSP

[9] = Stability of the compound in pH 2.8 buffer assessed as parent compound remaining measured after 24 hrs at 100 degC; format: physicochemical; settings: read-out: Stability
[10] = target: T3, Taste receptor type 2 member 1 (Homo sapiens) (UniProt Q9NYW7); assay: Antagonist activity at recombinant human TAS2R1 transiently expressed in HEK293T co-expressing Galpha16gust44 assessed as inhibition of picric acid-induced intracellular calcium level by measuring remaining activity at 25 uM by fluo-4AM dye based FLIPR assay relative to control; format: functional, cell-based
T3 sequence (whole entry): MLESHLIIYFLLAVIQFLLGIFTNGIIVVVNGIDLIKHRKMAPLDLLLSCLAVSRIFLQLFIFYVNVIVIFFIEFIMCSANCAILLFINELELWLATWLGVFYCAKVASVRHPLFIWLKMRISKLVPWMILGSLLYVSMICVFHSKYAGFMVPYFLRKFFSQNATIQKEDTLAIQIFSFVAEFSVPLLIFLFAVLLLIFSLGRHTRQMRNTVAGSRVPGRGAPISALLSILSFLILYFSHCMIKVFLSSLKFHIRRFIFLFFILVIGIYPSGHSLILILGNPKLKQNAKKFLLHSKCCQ

[11] = target: Taste receptor type 2 member 39 (Homo sapiens) (UniProt P59534); assay: Antagonist activity at recombinant human TAS2R39 transiently expressed in HEK293T co-expressing Galpha16gust44 assessed as inhibition of ranitidine-induced intracellular calcium level by measuring remaining activity at 25 uM by fluo-4AM dye based FLIPR assay relative to control; format: functional, cell-based
Chain of Taste receptor type 2 member 39 (Homo sapiens) (P59534 whole entry): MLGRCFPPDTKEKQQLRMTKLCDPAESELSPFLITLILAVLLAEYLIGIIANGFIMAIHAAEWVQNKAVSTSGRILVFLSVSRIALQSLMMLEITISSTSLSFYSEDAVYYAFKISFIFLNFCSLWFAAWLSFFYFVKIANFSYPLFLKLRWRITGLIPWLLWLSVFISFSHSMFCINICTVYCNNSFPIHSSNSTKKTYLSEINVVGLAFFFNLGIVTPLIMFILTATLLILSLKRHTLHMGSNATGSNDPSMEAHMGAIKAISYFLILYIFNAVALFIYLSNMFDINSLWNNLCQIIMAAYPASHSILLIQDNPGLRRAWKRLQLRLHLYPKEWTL

[12] = Solubility of the compound in pH 7.1 buffer measured after 24 hrs; format: physicochemical
[13] = Stability of the compound in pH 7.1 buffer assessed as parent compound remaining measured after 24 hrs at 100 degC; format: physicochemical; settings: read-out: Stability
[14] = target: Taste receptor type 2 member 13 (Homo sapiens) (UniProt Q9NYV9); assay: Antagonist activity at recombinant human TAS2R13 transiently expressed in HEK293T co-expressing Galpha16gust44 assessed as inhibition of oxyphenonium-induced intracellular calcium level by measuring remaining activity at 25 uM by fluo-4AM dye based FLIPR assay relative to control; format: functional, cell-based
Chain of Taste receptor type 2 member 13 (Homo sapiens) (Q9NYV9 whole entry): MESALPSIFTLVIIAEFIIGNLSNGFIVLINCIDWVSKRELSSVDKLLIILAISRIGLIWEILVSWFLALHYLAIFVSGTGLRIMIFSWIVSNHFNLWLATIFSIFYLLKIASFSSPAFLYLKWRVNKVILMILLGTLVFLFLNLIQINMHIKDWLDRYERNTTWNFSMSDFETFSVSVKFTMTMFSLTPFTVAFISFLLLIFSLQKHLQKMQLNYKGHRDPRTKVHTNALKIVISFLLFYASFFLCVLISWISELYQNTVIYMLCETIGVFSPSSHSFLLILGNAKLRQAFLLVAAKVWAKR

[15] = target: Taste receptor type 2 member 5 (Homo sapiens) (UniProt Q9NYW4); assay: Antagonist activity at recombinant human TAS2R5 transiently expressed in HEK293T co-expressing Galpha16gust44 assessed as inhibition of picoline-induced intracellular calcium level by measuring remaining activity at 25 uM by fluo-4AM dye based FLIPR assay relative to control; format: functional, cell-based
Chain of Taste receptor type 2 member 5 (Homo sapiens) (Q9NYW4 whole entry): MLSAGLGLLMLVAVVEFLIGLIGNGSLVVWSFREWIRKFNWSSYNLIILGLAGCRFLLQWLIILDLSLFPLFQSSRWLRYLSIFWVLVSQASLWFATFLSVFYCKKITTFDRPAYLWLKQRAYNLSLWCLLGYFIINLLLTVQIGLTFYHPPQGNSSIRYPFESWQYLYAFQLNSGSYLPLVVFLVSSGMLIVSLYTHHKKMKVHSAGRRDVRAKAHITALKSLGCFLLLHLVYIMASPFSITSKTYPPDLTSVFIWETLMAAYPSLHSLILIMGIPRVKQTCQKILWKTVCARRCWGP

[16] = target: Taste receptor type 2 member 16 (Homo sapiens) (UniProt Q9NYV7); assay: Antagonist activity at recombinant human TAS2R16 transiently expressed in HEK293T co-expressing Galpha16gust44 assessed as inhibition of salicin-induced intracellular calcium level by measuring remaining activity at 25 uM by fluo-4AM dye based FLIPR assay relative to control; format: functional, cell-based
Chain of Taste receptor type 2 member 16 (Homo sapiens) (Q9NYV7 whole entry): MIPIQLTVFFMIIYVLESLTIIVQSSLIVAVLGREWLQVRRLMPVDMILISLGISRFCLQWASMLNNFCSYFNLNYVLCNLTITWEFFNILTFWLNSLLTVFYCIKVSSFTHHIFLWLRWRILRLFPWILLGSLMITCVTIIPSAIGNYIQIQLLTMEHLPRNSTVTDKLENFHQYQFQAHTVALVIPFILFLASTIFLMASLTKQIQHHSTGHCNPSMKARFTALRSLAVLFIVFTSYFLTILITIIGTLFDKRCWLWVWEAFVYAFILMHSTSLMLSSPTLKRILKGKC

Work on `Cc1noc(C)c1Cn1cc(N2C(=O)N(Cc3cccc(O)c3)C(C)(C)C2=O)cn1` yielded an Activity [1] of 133%, an Activity [2] of 91% and an Activity [3] of 72%. For the same molecule, the Activity [4] was 59%, the Activity [5] was 7% and the Activity [6] was 43%. For the same molecule, the IC50 [7] was 60 nM, the Activity [8] was 88% and the remaining at 24 h [9] was over 99%. The Activity [10] was 97%, the Activity [11] was 150% and the solubility at 24 h [12] was 72 µM (≈ 29.5 µg/mL). The remaining at 24 h [13] was over 99%, the Activity [14] was 95% and the Activity [15] was 100%. The Activity [16] was 88%.

With `Cc1noc(C)c1Cn1cc(N2C(=O)CN(Cc3cccc(O)c3)C2=O)cn1` the Activity [1] was 99%, the Activity [2] was 99% and the Activity [3] was 103%. It also gave an Activity [4] of 92%, an Activity [5] of 13% and an Activity [6] of 112%. The IC50 [7] was 20 nM, the Activity [8] was 84% and the remaining at 24 h [9] was over 99%. For the same molecule, the Activity [10] was 119%, the Activity [11] was 74% and the solubility at 24 h [12] was 244 µM (≈ 93.1 µg/mL). The remaining at 24 h [13] was 55%, the Activity [14] was 127% and the Activity [15] was 103%. The Activity [16] was 98%.
